Hits are enriched below; roughly 1.9% of the tested compounds scored in any of these assays.
M4 ag: agonists of human muscarinic M4 receptor (CHRM4); CHO-K1 hM4/Gqi5, Fluo-8 calcium fluorescence; vehicle 0%, full acetylcholine response 100%; activation, % at 3 µM; 0.14% of 360,000 active;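 active = activation above the run mean over all test wells plus 3 SD, cut at about 32% in these data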;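 also: peak over basal fluorescence ratio per well then scaled between controls; 0% = DMSO wells and 100% = acetylcholine at EC100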
CHRM5 antagonist: antagonists of human muscarinic M5 receptor (CHRM5) | P08912 | CHO-hM5 cells, Fluo-8 calcium fluorescence, ACh EC80 | inhibition, % at 3 µM | 0.59% of 360,000 active;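 active = inhibition above a per-plate cutoff, the mean of that plate's test compounds plus 3 SD, cut at about 27% in these data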;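 also: 0% = acetylcholine EC80 with DMSO and 100% = DMSO without agonist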
Target sequence (P08912 whole entry, looked up): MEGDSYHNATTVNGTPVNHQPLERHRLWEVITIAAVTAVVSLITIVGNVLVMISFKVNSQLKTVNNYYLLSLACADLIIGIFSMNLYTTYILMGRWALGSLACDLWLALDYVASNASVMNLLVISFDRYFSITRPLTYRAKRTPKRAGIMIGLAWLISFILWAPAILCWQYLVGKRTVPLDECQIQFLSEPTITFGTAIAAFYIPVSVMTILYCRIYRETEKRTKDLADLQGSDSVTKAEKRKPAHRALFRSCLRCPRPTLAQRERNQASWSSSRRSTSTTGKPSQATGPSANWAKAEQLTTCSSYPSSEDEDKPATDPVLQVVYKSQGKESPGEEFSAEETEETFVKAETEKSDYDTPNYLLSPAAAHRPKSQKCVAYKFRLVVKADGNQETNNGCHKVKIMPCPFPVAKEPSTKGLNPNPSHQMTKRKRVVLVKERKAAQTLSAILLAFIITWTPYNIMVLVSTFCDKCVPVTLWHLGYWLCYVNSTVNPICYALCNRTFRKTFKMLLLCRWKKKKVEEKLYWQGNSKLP
M4 PAM: CHRM4 positive allosteric modulation; P08173; CHO-K1 hM4/Gqi5, Fluo-8 calcium fluorescence, ACh EC20; 0% = ACh EC20, 100% = maximal ACh; AID 624126; 0.4% of 360,000 active; activation, % at 3 µM;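 active = activation above its plate's cutoff, the mean activation of sample wells plus 3 SD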
M5 PAM: CHRM5 positive allosteric modulation; P08912; CHO-K1 hM5, Fluo-8 calcium, ACh EC20 PAM; 0% = ACh EC20, 100% = ACh EC100; activation, % at 3 µM; 0.3% of 360,000 active; AID 624038;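 active = activation above the run cutoff, the mean activation of all test compounds plus 3 SD, cut at about 18% in these data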
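System: CHO-K1 hM5 cells. Reagent: acetylcholine, EC20 level. Compound dosing: single dose, 3 µM nominal final test concentration. Timing: Post-acetylcholine fluorescence recording 140 s. Detection: Fluo-8 calcium fluorescence. Read-out: % activation, ACh-normalized. Benchmarks: ACh EC20 and EC100 wells. Repeats: singlicate, one well per test compound.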
CHRM4 antagonist: CHRM4 antagonism in calcium assay. CHO-hM4 cells, ACh EC80, Fluo-8 calcium fluorescence. inhibition, % at 3 µM. 0.73% of 360,000 active. AID 624125;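 active = inhibition above its plate's cutoff, the mean inhibition of sample wells plus 3 SD, cut at about 27% in these data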;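 also: 0% = acetylcholine EC80 with DMSO and 100% = DMSO without agonist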
CHRM5 agonist: agonists of human muscarinic M5 receptor (CHRM5) | CHO-K1 hM5 cells, Fluo-8 calcium fluorescence; 0% DMSO wells, 100% maximal acetylcholine response | P08912 | AID 624037 | 0.19% of 360,000 active | activation, % at 3 µM;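 active = activation above the run's mean over test compounds plus 3 SD, cut at about 23% in these data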;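 also: signal is peak over basal fluorescence ratio across the kinetic read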
* marks the source's active call; other numbers are inactive results.

SMILES | M4 ag | CHRM5 antagonist | M4 PAM | M5 PAM | CHRM4 antagonist | CHRM5 agonist
CN(C(=O)c1ccncc1)C1CCCCC1 | 1 | 8 | 0 | 4 | -9 | -1
CCCCn1c(=NC(=O)c2ccco2)c(C(=O)OCC)cc2c(=O)n3cccc(C)c3nc21 | 5 | -12 | 8 | 22* | -11 | 3
COc1ccc(CN(C)C(=O)c2ccc(NS(=O)(=O)c3ccc(F)cc3)cc2)c(OC)c1 | 3 | 3 | -9 | -9 | 13 | 1
COc1coc(C(O)C[N+](=O)[O-])cc1=O (stereo unspecified) | -1 | -5 | 2 | 4 | -8 | 2
COC(=O)CNC(=O)CSc1ccccn1 | 1 | 3 | -2 | 4 | 1 | 2
NS(=O)(=O)c1ccc(NC(=O)CCC(=O)c2cccs2)cc1 | 1 | 2 | -4 | 0 | -12 | -2
CCOC(=O)/C(=C\C=C1/Sc2cc(OCC)c(OCC)cc2N1CC)C(C)=O | 20 | 13 | -5 | -12 | 12 | 24*
O=C(NCCC1=CCCCC1)C(=O)NCCc1ccc(Cl)cc1 | 2 | 12 | 10 | -1 | -8 | -2
Cc1ccc(NC(=O)c2cc(N3C(=O)C=CC3=O)ccc2N2CCOCC2)cc1 | 2 | 7 | -2 | 21* | 12 | 2
C=CCn1c(=O)c(C(=O)Nc2ccccc2O)c(O)c2ccccc21 | 0 | -2 | -5 | -4 | 4 | -10
O=C1CN(C(=O)COC(=O)c2ccccc2O)c2ccccc2N1 | 1 | -3 | 1 | 2 | -4 | 2
O=C1NC2(Nc3ccccc31)C(=O)Nc1ccc(Br)cc12 (stereo unspecified) | 0 | 98* | -1 | -30 | -3 | -15
CCOc1ccc(NC(=S)NCc2ccc3c(c2)OCO3)cc1 | 17 | 2 | -11 | -12 | 10 | 4
O=C(CCCCC(=O)NCc1cccs1)NCc1cccs1 | 0 | 2 | -6 | 3 | 9 | -2
COc1ccccc1/C=C/C(=O)OCCN1C(=O)c2ccccc2C1=O | 9 | 9 | -20 | -5 | 79* | -3
S=C1N(c2ccccc2)C(c2ccc(Cl)cc2)N2CCCN12 (stereo unspecified) | 0 | 25 | -19 | -43 | 42* | -11
Cc1cc(C)cc(NC(=S)N2CCC(C(=O)c3ccc(F)cc3)CC2)c1 | 2 | 8 | 6 | -5 | -21 | -9
COc1ccc(CN2CCN(C(=O)CC(C)C)CC2)cc1OC | 1 | 1 | 5 | 1 | 0 | -1
COC(=O)c1ccc(CN(c2ccc(C(=O)O)c(O)c2)S(=O)(=O)c2ccc(Cl)c([N+](=O)[O-])c2)cc1 | 5 | 10 | -10 | -10 | -3 | -3
Cn1c(-c2ccc3c(c2)OCO3)cnc1NCc1ccccc1Cl | 1 | 22 | -26 | -15 | 50* | -10
O=C(CSc1nnc(NC(=O)C2CC(=O)N(c3ccc(F)cc3)C2)s1)NCC1CCCO1 (stereo unspecified) | 1 | -4 | 5 | 4 | -1 | -1
O=C(Nc1ccc(OC(F)F)cc1)Nc1cccc(C(F)(F)F)c1 | 13 | 37* | -19 | -18 | 12 | 5
Cc1cccc2c1N(CCCOc1ccc(C(C)(C)C)cc1)C(=O)C2=O | 1 | -2 | 2 | -4 | -4 | 7
COc1ccc(/C=C2\SC(=S)N(C(Cc3ccccc3)C(=O)O)C2=O)cc1 (stereo unspecified) | 0 | 11 | -4 | -4 | 12 | -1
O=[N+]([O-])c1ccccc1CNc1ccc(F)c(Cl)c1 | 0 | 13 | -2 | -7 | 1 | -2
SMILES | M4 ag | CHRM5 antagonist | M4 PAM | M5 PAM | CHRM4 antagonist | CHRM5 agonist
CC(=O)c1c(C)[nH]c(C(=O)OCCCCN2C(=O)c3ccccc3C2=O)c1C | 22 | 31* | -15 | -24 | 10 | 9
COc1ccc(OCCSc2nc3nc(C)cc(C)n3n2)cc1 | 0 | 1 | 0 | 1 | 5 | 4
CCSC1=C(C#N)C(c2ccccc2Cl)C(C(=O)c2cccs2)C(O)(C(F)(F)F)N1 (stereo unspecified) | 2 | 6 | 1 | 9 | 8 | -2
CC(NC(=O)/C(C#N)=C1\N=C(NC(=O)c2ccco2)c2ccccc21)c1ccccc1 (stereo unspecified) | 3 | 3 | -3 | 1 | 3 | 6
O=C(CCC(=O)Nc1ccccc1Cl)NNC(=O)c1ccco1 | 1 | 7 | 4 | -3 | -1 | -1
Cc1cc(Cl)c(S(=O)(=O)N2CCSCC2)cc1OCC(N)=O | 4 | -16 | 19* | -1 | 1 | 3
CC(=NNc1nc2ccccc2s1)c1ncccn1 | 12 | 16 | 0 | 1 | 48* | 11
COc1ccc(NC(=O)/C(Cl)=C(/Cl)S(=O)Cc2ccccc2)cn1 (stereo unspecified) | 5 | 42* | 4 | 16 | 36* | 15
Cc1ccc(NC(=O)C2CCN(S(=O)(=O)c3ccc4c(c3)NC(=O)C(C)S4)CC2)cc1Cl (stereo unspecified) | 12 | 28* | -11 | -12 | 29* | -2
COc1cc(OC)cc(C(=O)NC2CC3CCC(C2)N3C)c1 (stereo unspecified) | -1 | 0 | 13 | 11 | 4 | -10
Cc1cccc(NC(=O)c2sc3nc(-c4ccc(F)cc4)cn3c2C)n1 | 4 | 32* | -7 | -18 | 0 | -7
COc1cc(NC(=O)c2cc3ccccc3cc2O)c(OC)cc1Cl | 18 | 17 | -13 | -12 | 8 | 5
CCCCn1c(=NC(=O)c2ccco2)c(C(=O)OCC)cc2c(=O)n3ccccc3nc21 | 2 | -4 | -4 | -10 | -5 | -8
Cn1ccnc1SCC(=O)NC1CC1 | 5 | 17 | 49* | 2 | 3 | -4
Cc1cccn2c(=O)c(C=O)c(N3CCCCC3)nc12 | 3 | -9 | 13 | 20* | -7 | -2
Cn1cc(CN2CCC(C(=O)NC(c3ccc(-c4ccccc4)cc3)c3cnccn3)CC2)c2ccccc21 (stereo unspecified) | 29 | 11 | -10 | -3 | 28* | 1
CCN(CC)S(=O)(=O)c1ccc(C(=O)NCc2ccc3c(c2)cc(C)n3C)cc1 | 1 | -2 | -17 | -2 | 55* | 2
Cc1ccc(C)c(S(=O)(=O)NCc2ccc(C(=O)N3CCN(C)CC3)cc2)c1 | 1 | -7 | 20* | 14 | -12 | 3
